Source: PubChem
Rin1-Abl PPI inh: inhibitors of Rin1-Abl protein binding, primary screen, biochemical, TR-FRET; Tyrosine-protein kinase ABL1 (Homo sapiens) + Ras and Rab interactor 1 (Homo sapiens), …; inhibition, % at 7.35 µM; hit rate 0.4% among 360,000; AID 588664, 2011; in the data active = inhibition above about 5%, passing the limit was not always enough
Tb MetRS inh: T. brucei MetRS inhibitors, primary screen, biochemical, luminescence; methionyl-tRNA synthetase (Trypanosoma brucei brucei); purified T. brucei MetRS, ATP depletion, Kinase-Glo luminescence; inhibition, % at 11.9 µM; hit rate 0.4% among 360,000;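 active = inhibition above a per-plate cutoff of the control wells' mean inhibition plus 3 SD, cut at about 5.5% in these data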
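Dosing: 11.9 µM compound single dose, 0.9% DMSO; Assay system: purified T. brucei MetRS enzyme; Measured by: Kinase-Glo luciferase luminescence reporting remaining unconsumed ATP; Schedule: 15 min plus 2 h at 25 °C.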
ATG4B inhibitor: ATG4B protease inhibitors, primary screen, biochemical, fluorescence, uHTS; inhibition, % at 8.33 µM; hit rate 0.51% among 340,000; ATG4B cleavage of LC3-PLA2, NBD-HPC fluorescence, 1 h; in the data active = inhibition above about 40%
Target sequence (Q9Y4P1 whole entry, looked up): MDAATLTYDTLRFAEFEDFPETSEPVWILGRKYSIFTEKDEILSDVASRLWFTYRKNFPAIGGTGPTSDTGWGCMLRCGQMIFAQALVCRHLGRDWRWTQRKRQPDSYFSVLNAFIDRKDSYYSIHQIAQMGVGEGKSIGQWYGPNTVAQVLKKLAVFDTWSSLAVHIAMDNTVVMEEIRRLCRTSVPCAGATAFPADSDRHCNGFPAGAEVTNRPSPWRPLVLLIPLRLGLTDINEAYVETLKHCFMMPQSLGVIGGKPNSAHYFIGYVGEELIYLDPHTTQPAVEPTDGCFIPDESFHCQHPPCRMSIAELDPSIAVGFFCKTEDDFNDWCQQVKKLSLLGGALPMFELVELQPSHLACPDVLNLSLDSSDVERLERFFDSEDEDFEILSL
UCH37 inh: inhibitors of human UCH37 deubiquitinase, primary screen, biochemical, Ub-AMC cleavage, fluorescence; Ubiquitin carboxyl-terminal hydrolase isozyme L5 (Homo sapiens), Q9Y5K5; purified proteasome/UCH37; inhibition, % (no concentration beside the values); hit rate 0.33% among 330,000; AID 588478, 2011;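 active = mean inhibition over replicate wells above about 20%, limit read from the data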
Target sequence (Q9Y5K5 whole entry, looked up): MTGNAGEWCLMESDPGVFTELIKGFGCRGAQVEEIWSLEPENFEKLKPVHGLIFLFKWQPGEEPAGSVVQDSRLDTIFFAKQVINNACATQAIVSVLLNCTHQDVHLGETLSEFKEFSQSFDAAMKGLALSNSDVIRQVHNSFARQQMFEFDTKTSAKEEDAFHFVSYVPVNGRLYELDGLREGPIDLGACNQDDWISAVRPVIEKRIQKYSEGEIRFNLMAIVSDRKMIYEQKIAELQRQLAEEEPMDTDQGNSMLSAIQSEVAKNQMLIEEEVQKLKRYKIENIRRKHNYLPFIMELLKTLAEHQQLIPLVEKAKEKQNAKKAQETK
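Reagent: Ub-AMC substrate; assay system: Proteasome-associated human UCH37 deubiquitinase; controls: no-proteasome and no-compound wells; read-out: % inhibition of Ub-AMC cleavage fluorescence; timing: 30 min preincubation with enzyme, 25 min cleavage at room temperature; signal: AMC fluorescence from Ub-AMC cleavage, excitation 355 nm, emission 460 nm; buffer or medium: Tris-HCl pH 7.4 plus ovalbumin, ATP-MgCl2, DTT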
UCH37 reconfirm: retest of human UCH37 deubiquitinase inhibitors, confirmation, biochemical, Ub-AMC cleavage rate, fluorescence; AID 624100, 2012; hit rate 27% among 480; shares compounds with UCH37 inh; inhibition, % at 20 µM; Proteasome-bound UCH37;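 active = average inhibition over replicates above about 50%, so the earlier screening hit is confirmed, limit read from the data; inactive = the rest, counted as false positives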;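 note: based on cleavage rate fitted by regression over a 30 min kinetic read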
Large screens that a line does not name were inactive (follow-up assays come after a bar, where shown); ! = repeats disagree. A selection: hits, their analogues and other compounds. The true share with any hit is near 1.4%.

COc1cc(OC)c(OC)cc1C=NNC(=O)c1cnccn1	UCH37 inh 41 (no result: Rin1-Abl PPI inh, Tb MetRS inh, ATG4B inhibitor) | UCH37 reconfirm inactive
Cc1ccc(SC(c2ccccc2)C(Cn2cncn2)C(=O)c2ccccc2)cc1 (stereo not given)	UCH37 inh 42 | UCH37 reconfirm inactive
O=C(Nc1ccccc1)c1ccc(NCCc2ccccc2)c([N+](=O)[O-])c1	none
CSc1nnc(NC(=O)c2cc(=O)c3cc(C)cc(C)c3o2)s1	UCH37 inh 34 | UCH37 reconfirm inactive
CCCCCCCCCCCCCCCC[n+]1ccc(C=NO)cc1	UCH37 inh 53 (no result: Rin1-Abl PPI inh, Tb MetRS inh, ATG4B inhibitor) | UCH37 reconfirm 57
CCCC1=C(C(=O)OCC)C(c2ccc(OC)c(C)c2OC)C(C#N)=C(N)O1 (stereo not given)	UCH37 inh 31 | UCH37 reconfirm inactive
COc1cc(OC)c([N+](=O)[O-])cc1C=NNC(=O)c1ccncc1	UCH37 inh 44 (no result: Rin1-Abl PPI inh, Tb MetRS inh, ATG4B inhibitor) | UCH37 reconfirm inactive
COc1ccc(C=NNC(=O)CSc2nnc(CCCc3ccc(OC)c(C)c3)o2)cc1	none (no result: Rin1-Abl PPI inh, Tb MetRS inh, ATG4B inhibitor)
CCN1/C(=C\C=C(C(C)=O)C(C)=O)Sc2ccccc21	UCH37 inh 39 | UCH37 reconfirm inactive
COC(=O)C1SCC2C(=O)N(Cc3ccc(Cl)c(Cl)c3)CC(=O)N21 (stereo not given)	UCH37 inh 29 | UCH37 reconfirm inactive
CC(=O)c1ccc(NCC2COc3ccccc3O2)c([N+](=O)[O-])c1 (stereo not given)	none
O=C(NN=C1CC(=NNC(=O)c2ccncc2)c2ccccc21)c1ccncc1	UCH37 inh 46 (no result: Rin1-Abl PPI inh, Tb MetRS inh, ATG4B inhibitor) | UCH37 reconfirm 77
O=C(NCc1ccncc1)c1cc2ccccc2nc1Cl	none
Cc1cc(N=Nc2ccccc2C(=O)O)c(C)c(C)c1O	UCH37 inh 25 | UCH37 reconfirm inactive
Oc1ccc2ccccc2c1C=NC12CN3CCN(CN(C3)C1)C2	UCH37 inh 74 | UCH37 reconfirm 72
O=C1[C@@H]2Cc3c([nH]c4ccccc34)C(c3ccccc3)N2C(=O)CN1CCO (stereo not given in full)	none
Cc1ccc(S(=O)(=O)N(C)C)cc1NC(=O)COc1ccc(-c2nnco2)cc1	none
COC(=O)c1ccccc1NC1=C/C(=N\S(=O)(=O)c2cccs2)c2ccccc2C1=O	UCH37 inh 30 | UCH37 reconfirm 55!
COc1ccc(C2c3ccc(O)cc3Oc3ncn(Cc4ccccc4)c(=N)c32)cc1OC (stereo not given)	none
[O-][n+]1cccc2c(Br)cc(Br)c(O)c21	UCH37 inh 45 | UCH37 reconfirm inactive
O=C(Nc1nnc(C2=COCCO2)o1)c1ccc(S(=O)(=O)N2CCCC2)cc1	none
c1ccc2oc(-c3csc(NCC4CCCO4)n3)cc2c1 (stereo not given)	none
Cc1ccccc1-n1nc(C)c2cc(C(=O)N3CCN(S(=O)(=O)c4ccc(F)cc4)CC3)sc21	none
NC(=O)C1CCN(C(=O)c2cc3c(s2)CCCCC3)CC1	none
Cn1c(=O)c2ccccc2n(CC(=O)NCCC2=CCCCC2)c1=O	UCH37 inh 32 | UCH37 reconfirm inactive
Cc1ccoc1C(=O)NCCNC(=O)c1occc1C	none
FC(F)(F)C1=Nc2cccc3cccc(c23)N1	UCH37 inh 57 | UCH37 reconfirm inactive
COc1cc(/C=C(\NC(=O)c2ccccc2)C(=O)Nc2cccc(O)c2)c([N+](=O)[O-])cc1OC	UCH37 inh 51 | UCH37 reconfirm inactive
O=C(O)CC1S/C(=N/N=Cc2ccc(-c3ccccc3[N+](=O)[O-])o2)NC1=O (stereo not given)	UCH37 inh 26 (no result: Rin1-Abl PPI inh, Tb MetRS inh, ATG4B inhibitor) | UCH37 reconfirm inactive
CC(=O)N(C1=C(N)C(=O)c2ccccc2C1=O)c1ccccc1	UCH37 inh 37 | UCH37 reconfirm inactive
CC(=NNC(=O)c1cccc(NN=C(C)c2cc(O)ccc2O)c1)c1cc(O)ccc1O	UCH37 inh 35 (no result: Rin1-Abl PPI inh, Tb MetRS inh, ATG4B inhibitor) | UCH37 reconfirm inactive
CC(=O)N(C1=C(Cl)C(=O)c2ccccc2C1=O)C1CCCCC1	UCH37 inh 44 | UCH37 reconfirm 54
CC(C)c1ccc(NC(=O)C2CC(=O)N=C(N)S2)cc1 (stereo not given)	UCH37 inh 26 | UCH37 reconfirm 55
CCCCN(C(=O)c1cc(CN2C(=O)c3ccccc3C2=O)ccc1OC)c1c(N)n(CC(C)C)c(=O)[nH]c1=O	none
CC(C)(C)c1ccc(C(=O)Nc2ccc(S(=O)(=O)Nc3cnc4ccccc4n3)cc2)cc1	none
CCN1C(=O)[C@@H]2[C@@H]3CN(S(=O)(=O)c4ccc(C)cc4)[C@@H](c4ccccc4F)[C@@H]3C(=O)C[C@@H]2C1=O	none (no result: ATG4B inhibitor, UCH37 inh)
CCOC(=O)c1ccc(NC(=O)COc2ccc(CNCCO)cc2OCC)cc1	none
Cc1ccc(-n2c(=O)cc(N3CCc4ccccc4C3)[nH]c2=O)cc1	UCH37 inh 34 | UCH37 reconfirm inactive
COC(=O)CN(C(=S)Nc1ccc(F)cc1)C1CC(=O)N(c2ccccc2)C1=O (stereo not given)	none (no result: UCH37 inh)
COc1ccc(-n2nc(C(=O)NCC(=O)NCCC3=CCCCC3)c3ccccc3c2=O)cc1OC	UCH37 inh 36 | UCH37 reconfirm 54
Cc1ccccc1-n1c(=O)cc(N2CCc3ccccc3C2)[nH]c1=O	UCH37 inh 27 | UCH37 reconfirm inactive
Cc1n[nH]c(C)c1Sc1ccccc1N=Cc1cc(Cl)cc([N+](=O)[O-])c1O	none (no result: UCH37 inh)
CC(=O)N1CCN(C(=S)NC(=O)c2c(-c3ccccc3Cl)noc2C)CC1	none
Nc1ncnc2nc(Sc3ccc(Cl)cc3)[nH]c12	none
CC(=O)Nc1ccc(Sc2ccc([N+](=O)[O-])o2)cc1	UCH37 inh 28 | UCH37 reconfirm inactive
Cc1ccoc1C(=O)NCCCNC(=O)c1occc1C	UCH37 inh 48 | UCH37 reconfirm inactive
CC(C)CC(NC(=O)OC(C)(C)C)C(=O)O (stereo not given)	none
CCOC(=O)c1ccc(N2N=C(C)/C(=C/C=C/c3ccco3)C2=O)cc1	none
NS(=O)(=O)c1ccc(N=Nc2ccc(=O)[nH]c2O)cc1	UCH37 inh 32 | UCH37 reconfirm inactive
O=C(O)CC1S/C(=N/N=Cc2ccc(-c3ccc(Cl)cc3[N+](=O)[O-])o2)NC1=O (stereo not given)	UCH37 inh 28 (no result: Rin1-Abl PPI inh, Tb MetRS inh, ATG4B inhibitor) | UCH37 reconfirm inactive
COc1cc(/C=C(\C(=O)O)c2ccc(S(=O)(=O)N3CCCC3)s2)cc(OC)c1	none
O=C(NC1CCCC1)c1cccnc1N1CCCCCC1	none
CCOC(=O)C1CCCN(c2c(NCC3CCCO3)c(=O)c2=O)C1 (stereo not given)	none
O=C(O)C(c1ccccc1)N1C(=O)/C(=C\c2ccc(-c3ccccc3Cl)o2)SC1=S (stereo not given)	UCH37 inh 38 | UCH37 reconfirm 100
COc1cccc(OC)c1C(=O)NC(=S)N1CCOCC1	none
COc1ccccc1-n1c(SCC(=O)Nc2ccc3c(c2)OCO3)nc2c(c1=O)SCC2	none
CCN(CC)S(=O)(=O)c1ccc(C(=O)O)cc1	none
